Assay results from ChEMBL document CHEMBL1275556, “High prevalence of plasmid-mediated quinolone resistance genes qnr and aac(6')-Ib-cr in clinical isolates of Enterobacteriaceae from nine teaching hospitals in China” (2008).
Converted amounts (≈) assume the structure as drawn.

Assays:
Citrobacter freundii [1] = assay: Antimicrobial activity against aac(6')-Ib-cr-positive Citrobacter freundii TJ15 harboring GyrA T83I, ParC S80I mutant, wild-type GyrB, qnrB genes by agar dilution method; format: functional
Summary of the method: (§1)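 MICs were determined by the CLSI agar dilution method (M7-A7) and interpreted against CLSI M100-S17 breakpoints.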

Enterobacter cloacae [2] = assay: Antimicrobial activity against aac(6')-Ib-cr-negative Enterobacter cloacae GZ51 harboring qnrA gene by agar dilution method; format: functional
Escherichia coli [3] = assay: Antimicrobial activity against aac(6')-Ib-cr-negative Escherichia coli PU12T harboring wild-type GyrA, GyrB, ParC and qnrS genes by agar dilution method; format: functional; summary of the method: as §1
Klebsiella pneumoniae [4] = assay: Antimicrobial activity against aac(6')-Ib-cr-positive Klebsiella pneumoniae SY26 harboring GyrA S83I, ParC S80I mutant, wild-type GyrB and qnrB genes by agar dilution method; format: functional
Summary of the method: (§2)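 MICs were determined on clinical isolates by CLSI agar dilution (M7-A7) and interpreted against CLSI M100-S17 breakpoints.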

Citrobacter freundii [5] = assay: Antimicrobial activity against aac(6')-Ib-cr-positive Citrobacter freundii PU55 harboring GyrA T83I, ParC S80I mutant, wild-type GyrB, qnrA genes by agar dilution method; format: functional; summary of the method: as §1
Citrobacter freundii [6] = assay: Antimicrobial activity against aac(6')-Ib-cr-negative Citrobacter freundii JN64T harboring qnrA gene by agar dilution method; format: functional; summary of the method: as §1
Escherichia coli [7] = assay: Antimicrobial activity against aac(6')-Ib-cr-positive Escherichia coli FJ3 harboring GyrA S83L, ParC S80R mutant, wild-type GyrB and qnrB genes by agar dilution method; format: functional; summary of the method: as §1
Enterobacter cloacae [8] = assay: Antimicrobial activity against aac(6')-Ib-cr-negative Enterobacter cloacae FJ67T harboring qnrS gene by agar dilution method; format: functional
Enterobacter cloacae [9] = assay: Antimicrobial activity against aac(6')-Ib-cr-negative Enterobacter cloacae SH39 harboring GyrA S83I, ParC S80I mutant, wild-type GyrB and qnrA genes by agar dilution method; format: functional
Klebsiella pneumoniae [10] = assay: Antimicrobial activity against aac(6')-Ib-cr-positive Klebsiella pneumoniae GZ40T harboring qnrB gene by agar dilution method
Citrobacter freundii [11] = assay: Antimicrobial activity against aac(6')-Ib-cr-positive Citrobacter freundii JS33 harboring GyrA T83I mutant, wild-type ParC, GyrB, qnrA and qnrB genes by agar dilution method; format: functional; summary of the method: as §1
Enterobacter cloacae [12] = assay: Antimicrobial activity against aac(6')-Ib-cr-negative Enterobacter cloacae GZ51T harboring qnrA gene by agar dilution method; format: functional
Escherichia coli [13] = assay: Antimicrobial activity against aac(6')-Ib-cr-negative Escherichia coli PU12 harboring GyrA S83L mutant, wild-type GyrB, ParC and qnrS genes by agar dilution method; format: functional; summary of the method: as §1
Enterobacter cloacae [14] = assay: Antimicrobial activity against aac(6')-Ib-cr-negative Enterobacter cloacae FJ61T harboring qnrS gene by agar dilution method; format: functional
Klebsiella pneumoniae [15] = assay: Antimicrobial activity against aac(6')-Ib-cr-negative Klebsiella pneumoniae SY22 harboring GyrA S83I, ParC S80I mutant, wild-type GyrB and qnrS genes by agar dilution method; format: functional; summary of the method: as §1
Klebsiella pneumoniae [16] = assay: Antimicrobial activity against aac(6')-Ib-cr-positive Klebsiella pneumoniae JN132T harboring qnrB gene by agar dilution method; format: functional
Summary of the method: (§3)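 Transconjugants were made by conjugating a qnr/aac(6')-Ib-cr donor with azide-resistant E. coli J53. Selection used Trypticase soy agar with sodium azide 150 µg/ml and sulfamethoxazole 180 µg/ml. […] MICs were read by CLSI agar dilution (M7-A7) and interpreted per M100-S17.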

Klebsiella pneumoniae [17] = assay: Antimicrobial activity against aac(6')-Ib-cr-positive Klebsiella pneumoniae JN41T harboring qnrB gene by agar dilution method; format: functional; summary of the method: as §3
Enterobacter cloacae [18] = assay: Antimicrobial activity against aac(6')-Ib-cr-positive Enterobacter cloacae FJ63 harboring GyrA S83I, GyrA D87A, ParC S80I mutant, wild-type GyrB and qnrS genes by agar dilution method; format: functional
Enterobacter cloacae [19] = assay: Antimicrobial activity against aac(6')-Ib-cr-negative Enterobacter cloacae GZ47 harboring qnrB and qnrS genes by agar dilution method; format: functional
Citrobacter freundii [20] = assay: Antimicrobial activity against aac(6')-Ib-cr-positive Citrobacter freundii PU55T harboring wild-type GyrA, ParC, GyrB and qnrA genes by agar dilution method
Klebsiella pneumoniae [21] = assay: Antimicrobial activity against aac(6')-Ib-cr-positive Klebsiella pneumoniae WH99T harboring qnrB gene by agar dilution method; format: functional; summary of the method: as §3
Klebsiella pneumoniae [22] = assay: Antimicrobial activity against aac(6')-Ib-cr-positive Klebsiella pneumoniae JN132 harboring GyrA S83I, ParC S80I mutant, wild-type GyrB and qnrB genes by agar dilution method; format: functional; summary of the method: as §2
Escherichia coli [23] = assay: Antimicrobial activity against aac(6')-Ib-cr-positive Escherichia coli FJ3T harboring wild-type GyrA, ParC, GyrB and qnrB genes by agar dilution method
Klebsiella pneumoniae [24] = assay: Antimicrobial activity against aac(6')-Ib-cr-positive Klebsiella pneumoniae JN41 harboring GyrA S83I, ParC S80I mutant, wild-type GyrB and qnrB genes by agar dilution method; format: functional; summary of the method: as §2
Citrobacter freundii [25] = assay: Antimicrobial activity against aac(6')-Ib-cr-positive Citrobacter freundii JN1 harboring GyrA T83I, ParC S80I mutant, wild-type GyrB and qnrA genes by agar dilution method; format: functional; summary of the method: as §1
Citrobacter freundii [26] = assay: Antimicrobial activity against aac(6')-Ib-cr-positive Citrobacter freundii JS33T harboring qnrA gene by agar dilution method; format: functional; summary of the method: as §1
Klebsiella pneumoniae [27] = assay: Antimicrobial activity against aac(6')-Ib-cr-negative Klebsiella pneumoniae SY22T harboring qnrS gene by agar dilution method; format: functional; summary of the method: as §1
Klebsiella pneumoniae [28] = assay: Antimicrobial activity against aac(6')-Ib-cr-positive Klebsiella pneumoniae WH99 harboring wild-type GyrA, ParC, GyrB and qnrB genes by agar dilution method; format: functional; summary of the method: as §2
Enterobacter cloacae [29] = assay: Antimicrobial activity against aac(6')-Ib-cr-negative Enterobacter cloacae WH42 harboring wild-type GyrA, ParC, GyrB and qnrA genes by agar dilution method; format: functional
Enterobacter cloacae [30] = assay: Antimicrobial activity against aac(6')-Ib-cr-negative Enterobacter cloacae FJ67 harboring […] and qnrS genes by agar dilution method; format: functional
Escherichia coli [31] = assay: Antimicrobial activity against Escherichia coli J53 harboring wild-type GyrA, ParC, GyrB genes by agar dilution method
Enterobacter cloacae [32] = assay: Antimicrobial activity against aac(6')-Ib-cr-negative Enterobacter cloacae SH39T harboring qnrA gene by agar dilution method; format: functional
Citrobacter freundii [33] = assay: Antimicrobial activity against aac(6')-Ib-cr-negative Citrobacter freundii JN64 harboring GyrA T83I, wild-type ParC, GyrB and qnrA genes by agar dilution method; format: functional; summary of the method: as §1
Enterobacter cloacae [34] = assay: Antimicrobial activity against aac(6')-Ib-cr-negative Enterobacter cloacae GZ47T harboring qnrB gene by agar dilution method; format: functional
Klebsiella pneumoniae [35] = assay: Antimicrobial activity against aac(6')-Ib-cr-positive Klebsiella pneumoniae GZ40 harboring GyrA S83I, ParC S80I mutant, wild-type GyrB and qnrB genes by agar dilution method; format: functional; summary of the method: as §1
Enterobacter cloacae [36] = assay: Antimicrobial activity against aac(6')-Ib-cr-negative Enterobacter cloacae WH42T harboring qnrA gene by agar dilution method; format: functional
Klebsiella pneumoniae [37] = assay: Antimicrobial activity against aac(6')-Ib-cr-positive Klebsiella pneumoniae SY26T harboring wild-type GyrA, ParC, GyrB and qnrB genes by agar dilution method; format: functional
Summary of the method: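 Transconjugants were made by conjugating a qnr/aac(6')-Ib-cr donor with azide-resistant E. coli J53. MICs were read by CLSI agar dilution (M7-A7) and interpreted per M100-S17.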

Enterobacter cloacae [38] = assay: Antimicrobial activity against aac(6')-Ib-cr-negative Enterobacter cloacae FJ61 harboring GyrA S83I, GyrA D87A, ParC S80I mutant, wild-type GyrB and qnrS genes by agar dilution method; format: functional
Citrobacter freundii [39] = assay: Antimicrobial activity against aac(6')-Ib-cr-positive Citrobacter freundii TJ15T harboring wild-type GyrA, ParC, GyrB genes by agar dilution method; format: functional; summary of the method: as §1
Citrobacter freundii [40] = assay: Antimicrobial activity against aac(6')-Ib-cr-positive Citrobacter freundii JN1T by agar dilution method; format: functional; summary of the method: as §1
Enterobacter cloacae [41] = assay: Antimicrobial activity against aac(6')-Ib-cr-positive Enterobacter cloacae FJ63T harboring qnrS gene by agar dilution method; format: functional

Work on `NCC[C@H](O)C(=O)N[C@@H]1C[C@H](N)[C@@H](O[C@H]2O[C@H](CN)[C@@H](O)[C@H](O)[C@H]2O)[C@H](O)[C@H]1O[C@H]1O[C@H](CO)[C@@H](O)[C@H](N)[C@H]1O` [AMIKACIN] yielded an MIC (Citrobacter freundii [1]) of 4 µg/mL (≈ 6.83 µM), an MIC (Enterobacter cloacae [2]) of over 256 µg/mL and an MIC (Escherichia coli [3]) of 4 µg/mL (≈ 6.83 µM). It also gave an MIC (Klebsiella pneumoniae [4]) of 64 µg/mL (≈ 109 µM), an MIC (Citrobacter freundii [5]) of 4 µg/mL (≈ 6.83 µM) and an MIC (Citrobacter freundii [6]) of over 256 µg/mL. For the same compound, the MIC (Escherichia coli [7]) was 4 µg/mL (≈ 6.83 µM), the MIC (Enterobacter cloacae [8]) was 16 µg/mL (≈ 27.3 µM) and the MIC (Enterobacter cloacae [9]) was 2 µg/mL (≈ 3.42 µM). It also gave an MIC (Klebsiella pneumoniae [10]) of 4 µg/mL (≈ 6.83 µM), an MIC (Citrobacter freundii [11]) of 4 µg/mL (≈ 6.83 µM) and an MIC (Enterobacter cloacae [12]) of over 256 µg/mL. For the same compound, the MIC (Escherichia coli [13]) was 8 µg/mL (≈ 13.7 µM), the MIC (Enterobacter cloacae [14]) was 2 µg/mL (≈ 3.42 µM) and the MIC (Klebsiella pneumoniae [15]) was 2 µg/mL (≈ 3.42 µM). For the same compound, the MIC (Klebsiella pneumoniae [16]) was 64 µg/mL (≈ 109 µM), the MIC (Klebsiella pneumoniae [17]) was 4 µg/mL (≈ 6.83 µM) and the MIC (Enterobacter cloacae [18]) was over 256 µg/mL. The MIC (Enterobacter cloacae [19]) was 1 µg/mL (≈ 1.71 µM), the MIC (Citrobacter freundii [20]) was 4 µg/mL (≈ 6.83 µM) and the MIC (Klebsiella pneumoniae [21]) was 2 µg/mL (≈ 3.42 µM). For the same compound, the MIC (Klebsiella pneumoniae [22]) was 64 µg/mL (≈ 109 µM), the MIC (Escherichia coli [23]) was 2 µg/mL (≈ 3.42 µM) and the MIC (Klebsiella pneumoniae [24]) was 4 µg/mL (≈ 6.83 µM). The MIC (Citrobacter freundii [25]) was 4 µg/mL (≈ 6.83 µM), the MIC (Citrobacter freundii [26]) was 4 µg/mL (≈ 6.83 µM) and the MIC (Klebsiella pneumoniae [27]) was 2 µg/mL (≈ 3.42 µM). The MIC (Klebsiella pneumoniae [28]) was 2 µg/mL (≈ 3.42 µM), the MIC (Enterobacter cloacae [29]) was 16 µg/mL (≈ 27.3 µM) and the MIC (Enterobacter cloacae [30]) was 32 µg/mL (≈ 54.6 µM). It also gave an MIC (Escherichia coli [31]) of 1 µg/mL (≈ 1.71 µM), an MIC (Enterobacter cloacae [32]) of 2 µg/mL (≈ 3.42 µM) and an MIC (Citrobacter freundii [33]) of over 256 µg/mL. For the same compound, the MIC (Enterobacter cloacae [34]) was 1 µg/mL (≈ 1.71 µM), the MIC (Klebsiella pneumoniae [35]) was 8 µg/mL (≈ 13.7 µM) and the MIC (Enterobacter cloacae [36]) was 16 µg/mL (≈ 27.3 µM). For the same compound, the MIC (Klebsiella pneumoniae [37]) was 32 µg/mL (≈ 54.6 µM), the MIC (Enterobacter cloacae [38]) was 2 µg/mL (≈ 3.42 µM) and the MIC (Citrobacter freundii [39]) was 4 µg/mL (≈ 6.83 µM). The MIC (Citrobacter freundii [40]) was 2 µg/mL (≈ 3.42 µM) and the MIC (Enterobacter cloacae [41]) was 64 µg/mL (≈ 109 µM).
